Source: publication PMC9055986 (RSC Advances, 2020)

Legend:
PARP-1 = PARP-1 (Homo sapiens, UniProt P09874); assay: In vitro PARP-1 inhibitory assay; assay type: biochemical; settings: IC50 (nM), in vitro inhibitory activity against PARP-1; mean ± S.E.M., n = 3
MCF-7 cells [1] = assay: Cell cycle analysis; assay type: cell-based; settings: for cell cycle arrest: MCF-7 cell line, in words; for DNA content% % G0–G1 / DNA content% % G2–M / DNA content% % Pre G1 / DNA content% % S: MCF-7 cells, 10 μg mL^−1, 24 h
MCF-7 cells [2] = assay: Annexin V-FITC apoptosis assay; assay type: cell-based; settings: 2.5 μM, 24 h, Annexin V and PI double staining
How it was run: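 MCF-7 cells exposed to test compound (2.5 μM) for 24 h, then double-stained with Annexin V-FITC and propidium iodide. Stained cells were detected by flow cytometry, and the percentage of apoptotic cells was determined.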

Chain of PARP-1 (P09874 whole entry): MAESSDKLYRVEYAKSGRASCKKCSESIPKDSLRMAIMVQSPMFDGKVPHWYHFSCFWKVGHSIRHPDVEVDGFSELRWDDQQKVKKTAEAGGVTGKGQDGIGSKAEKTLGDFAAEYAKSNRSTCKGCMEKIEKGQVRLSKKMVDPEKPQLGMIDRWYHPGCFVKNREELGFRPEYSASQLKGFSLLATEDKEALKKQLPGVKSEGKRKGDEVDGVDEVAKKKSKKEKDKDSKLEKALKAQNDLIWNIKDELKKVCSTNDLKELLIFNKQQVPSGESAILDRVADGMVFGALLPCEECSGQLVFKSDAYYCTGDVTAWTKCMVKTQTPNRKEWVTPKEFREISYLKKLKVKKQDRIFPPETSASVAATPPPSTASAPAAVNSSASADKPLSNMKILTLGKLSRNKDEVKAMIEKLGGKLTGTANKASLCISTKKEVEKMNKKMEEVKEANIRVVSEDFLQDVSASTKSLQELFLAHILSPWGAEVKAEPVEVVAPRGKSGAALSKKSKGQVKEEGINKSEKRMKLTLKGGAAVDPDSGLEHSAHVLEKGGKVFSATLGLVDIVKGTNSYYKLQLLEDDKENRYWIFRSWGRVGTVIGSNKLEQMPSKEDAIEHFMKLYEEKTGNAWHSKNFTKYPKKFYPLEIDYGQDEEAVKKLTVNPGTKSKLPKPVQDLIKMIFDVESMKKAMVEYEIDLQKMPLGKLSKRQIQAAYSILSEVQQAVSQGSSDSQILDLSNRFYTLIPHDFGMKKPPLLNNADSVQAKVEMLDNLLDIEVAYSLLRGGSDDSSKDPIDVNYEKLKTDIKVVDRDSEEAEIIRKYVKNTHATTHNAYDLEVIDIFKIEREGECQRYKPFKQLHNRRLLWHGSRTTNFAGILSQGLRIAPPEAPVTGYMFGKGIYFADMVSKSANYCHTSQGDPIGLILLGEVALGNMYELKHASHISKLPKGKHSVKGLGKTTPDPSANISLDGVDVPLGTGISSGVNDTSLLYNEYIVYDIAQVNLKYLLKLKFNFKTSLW

| Structure (SMILES) | IC50 (PARP-1) [nM] | cell cycle arrest (MCF-7 cells [1]) | DNA content% % G0–G1 (MCF-7 cells [1]) [%] | DNA content% % G2–M (MCF-7 cells [1]) [%] | DNA content% % Pre G1 (MCF-7 cells [1]) [%] | DNA content% % S (MCF-7 cells [1]) [%] | Apoptosis Total (MCF-7 cells [2]) [%] |
| --- | --- | --- | --- | --- | --- | --- | --- |
| COC(=O)c1ccc(NC(=O)Cn2c(=S)n(-c3ccccc3)c(=O)c3ccccc32)cc1 [Compound 6a, Methyl 4-(2-(4-oxo-3-phenyl-2-thioxo-3,4-dihydroquinazolin-1(2H)-yl)acetamido)benzoate] | 56 ± 2.95 | – | – | – | – | – | – |
| CC(=O)c1ccc(NC(=O)Cn2c(=S)n(-c3ccccc3)c(=O)c3ccccc32)cc1 [Compound 6b, N-(4-Acetylphenyl)-2-(4-oxo-3-phenyl-2-thioxo-3,4-dihydroquinazolin-1(2H)-yl)acetamide] | 64.7 ± 3.38 | – | – | – | – | – | – |
| COc1ccc(-c2cc(-c3ccc(NC(=O)CSc4nc5ccccc5c(=O)n4-c4ccccc4)cc3)nc(N)c2C#N)cc1 [Compound 8a, N-(4-(6-Amino-5-cyano-4-(4-methoxyphenyl)pyridin-2-yl)phenyl)-2-((4-oxo-3-phenyl-3,4-dihydroquinazolin-2-yl)thio)acetamide] | 32.5 ± 2.64 | – | – | – | – | – | – |
| COC(=O)c1ccc(NC(=O)CNNc2nc3ccccc3c(=O)n2-c2ccccc2)cc1 [Compound 12a, Methyl 4-(2-(2-(4-oxo-3-phenyl-3,4-dihydroquinazolin-2-yl)hydrazinyl)acetamido)benzoate] | 39.1 ± 3.89 | cell growth arrest at the G2/M phase | 38.51 | 38.06 | 26.55 | 23.43 | – |
| NS(=O)(=O)c1ccc(NC(=O)CNNc2nc3ccccc3c(=O)n2-c2ccccc2)cc1 [Compound 12c, 2-(2-(4-Oxo-3-phenyl-3,4-dihydroquinazolin-2-yl)hydrazinyl)-N-(4-sulfamoylphenyl)-acetamide] | 27.9 ± 3.45 | cell growth arrest at the G2/M phase | 43.28 | 23.49 | 19.31 | 33.23 | – |
| O=c1c2ccccc2nc(NN=Cc2ccc(O)cc2)n1-c1ccccc1 [Compound 13b, 2-(2-(4-Hydroxybenzylidene)hydrazinyl)-3-phenylquinazolin-4(3H)-one] | 44.2 ± 3.12 | – | – | – | – | – | – |
| COc1ccccc1C=NNc1nc2ccccc2c(=O)n1-c1ccccc1 [Compound 13c, 2-(2-(2-Methoxybenzylidene)hydrazinyl)-3-phenylquinazolin-4(3H)-one] | 45.6 ± 2.86 | – | – | – | – | – | – |
| CN[C@@H]1C[C@H]2O[C@@](C)([C@@H]1OC)n1c3ccccc3c3c4c(c5c6ccccc6n2c5c31)C(=O)NC4 [Stauroporine, reference compound] | – | – | 37.19 | 36.59 | – | 26.22 | 31.74 |
